How the values were obtained:
[1] = test system: Trypanosoma brucei brucei; assay: Antitrypanosomal activity against diminazene-, pentamidine-, and melaminophenyl arsenical-resistant HAPT1-deficient Trypanosoma brucei brucei B48 after 3 days by alamar blue assay; format: functional, organism-based; settings: Trypanosoma brucei, B48, 72 h
In short: (§1)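 Bloodstream-form T. b. brucei (wild-type s427; TbAT1-KO, made from s427 by TbAT1 deletion; B48, selected from TbAT1-KO in vitro on pentamidine, lacking functional HAPT1). Cells were exposed to compound for 48 h, then resazurin (Alamar blue) was added for a further 24 h. A single fluorescence reading gave EC50.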

[2] = test system: Trypanosoma brucei brucei; assay: Antitrypanosomal activity against diminazene aceturate-resistant TbAT1 gene-deficient Trypanosoma brucei brucei AT1-KO after 3 days by alamar blue assay; format: functional, organism-based; settings: Trypanosoma brucei, AT1-KO, 72 h; in short: as §1
[3] = test system: Trypanosoma brucei brucei; assay: Antitrypanosomal activity against wild type Trypanosoma brucei brucei Lister 427 after 3 days by alamar blue assay; format: functional, organism-based; settings: Trypanosoma brucei, Lister 427, 72 h; in short: as §1
L6 = assay: Cytotoxicity against rat L6 cells after 72 hrs by alamar blue assay; format: cell-based; settings: Rattus norvegicus, L6, 72 h
[4] = Cytotoxicity against human HEK cells after 3 days by alamar blue assay; format: cell-based, HEK293; settings: Homo sapiens, HEK293, 72 h
In short: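 Human embryonic kidney cells tested by resazurin (Alamar blue) assay: 48 h with compound, then 24 h more after dye addition, single reading; EC₅₀ derived.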

[5] = test system: Trypanosoma brucei rhodesiense; assay: Antitrypanosomal activity against Trypanosoma brucei rhodesiense STIB900 infected in rat L6 cells after 72 hrs by alamar blue assay; format: functional, organism-based; settings: Trypanosoma brucei, STIB900, 72 h
[6] = test system: Trypanosoma brucei brucei; assay: Resistance factor, ratio of EC50 for diminazene-, pentamidine-, and melaminophenyl arsenical-resistant HAPT1-deficient Trypanosoma brucei brucei B48 to EC50 for wild type Trypanosoma brucei brucei Lister 427; format: functional
In short: (§2)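 Resistance factor is the EC50 in the resistant line (TbAT1-KO or B48) divided by the EC50 in wild-type s427. […] Resistant and wild-type EC50s were compared by Student t-test.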

[7] = test system: Trypanosoma brucei brucei; assay: Resistance factor, ratio of EC50 for diminazene aceturate-resistant TbAT1 gene-deficient Trypanosoma brucei brucei AT1-KO to EC50 for wild type Trypanosoma brucei brucei Lister 427; format: functional; in short: as §2
[8] = Selectivity index, ratio of EC50 for human HEK cells to EC50 for wild type Trypanosoma brucei brucei Lister 427; format: toxicity, cell-based, HEK293; settings: HEK cells, read-out: Ratio EC50
In short: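 Ratio of EC₅₀ in HEK cells to EC₅₀ in wild-type T. b. brucei s427, both from resazurin assays.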

Compound	EC50 [1]	EC50 [2]	EC50 [3]	EC50 (L6)	EC50 [4]	EC50 [5]	Ratio EC50 [6]	Ratio EC50 [7]	selectivity ratio [8]
CC[P+](CC)(CC)Cc1ccc(C(=O)c2ccc(C[P+](CC)(CC)CC)cc2)cc1	> 100 µM	> 100 µM	> 100 µM	> 149 µM	> 300 µM	77.8 µM	–	–	–
COc1cc([C@@H]2c3cc4c(cc3[C@H](O)[C@H]3COC(=O)[C@H]23)OCO4)cc(OC)c1OC [PODOFILOX]	–	–	–	0.012 µM	–	–	–	–	–
Fc1c(F)c(F)c([P+](Cc2ccc(Cc3ccc(C[P+](c4ccccc4)(c4ccccc4)c4c(F)c(F)c(F)c(F)c4F)cc3)cc2)(c2ccccc2)c2ccccc2)c(F)c1F.[Br-].[Br-]	2.74 µM	3.79 µM	2.68 µM	–	> 300 µM	16 µM	1	1.4	> 110
FC(F)(F)c1ccc([P+](Cc2ccc(Oc3ccc(C[P+](c4ccc(C(F)(F)F)cc4)(c4ccc(C(F)(F)F)cc4)c4ccc(C(F)(F)F)cc4)cc3)cc2)(c2ccc(C(F)(F)F)cc2)c2ccc(C(F)(F)F)cc2)cc1.[Br-].[Br-]	0.28 µM	0.32 µM	0.24 µM	9.93 µM	174 µM	5.26 µM	1.2	1.3	723
FC(F)(F)c1ccc([P+](Cc2ccc(Cc3ccc(C[P+](c4ccc(C(F)(F)F)cc4)(c4ccc(C(F)(F)F)cc4)c4ccc(C(F)(F)F)cc4)cc3)cc2)(c2ccc(C(F)(F)F)cc2)c2ccc(C(F)(F)F)cc2)cc1.[Br-].[Br-]	0.28 µM	0.37 µM	0.23 µM	7.52 µM	77.1 µM	1.72 µM	1.2	1.6	338
O=S(=O)([O-])c1cccc([P+](Cc2ccc(Cc3ccc(C[P+](c4ccccc4)(c4ccccc4)c4cccc(S(=O)(=O)[O-])c4)cc3)cc2)(c2ccccc2)c2ccccc2)c1	> 100 µM	> 100 µM	> 100 µM	> 92 µM	> 300 µM	> 92 µM	–	–	–
O=C(c1ccc(C[P+](c2ccco2)(c2ccco2)c2ccco2)cc1)c1ccc(C[P+](c2ccco2)(c2ccco2)c2ccco2)cc1.[Br-].[Br-]	21.7 µM	33.8 µM	36.9 µM	86 µM	–	13.8 µM	0.6	0.9	–
CC(=O)N(c1ccc(C[P+](CC(C)C)(CC(C)C)CC(C)C)cc1)c1ccc(C[P+](CC(C)C)(CC(C)C)CC(C)C)cc1	–	–	–	> 112 µM	–	11.4 µM	–	–	–
C[P+](C)(Cc1ccc(Cc2ccc(C[P+](C)(C)c3ccccc3)cc2)cc1)c1ccccc1.[Br-].[Br-]	3.84 µM	4.6 µM	5.45 µM	> 142 µM	> 300 µM	2.59 µM	0.7	0.8	> 55
Fc1c(F)c(F)c([P+](Cc2ccc(Oc3ccc(C[P+](c4ccccc4)(c4ccccc4)c4c(F)c(F)c(F)c(F)c4F)cc3)cc2)(c2ccccc2)c2ccccc2)c(F)c1F.[Br-].[Br-]	6.68 µM	9.9 µM	23.2 µM	5.35 µM	> 300 µM	12.8 µM	0.3	0.4	> 10
C[P+](C)(Cc1ccc(C(=O)c2ccc(C[P+](C)(C)c3ccccc3)cc2)cc1)c1ccccc1.[Br-].[Br-]	24.6 µM	28.8 µM	19.2 µM	> 139 µM	–	8.8 µM	1.3	1.5	–
CC[P+](CC)(CC)Cc1ccc(Cc2ccc(C[P+](CC)(CC)CC)cc2)cc1.[Br-].[Br-]	19.3 µM	18.5 µM	21.5 µM	48.3 µM	> 300 µM	18.7 µM	0.9	0.9	> 14
N=C(N)c1ccc(/N=N/Nc2ccc(C(=N)N)cc2)cc1 [DIMINAZENE]	2.62 µM	–	0.517 µM	–	–	–	5.1	4.6	–
CC(C)C[P+](Cc1ccc(C(=O)c2ccccc2)cc1)(CC(C)C)CC(C)C.[Br-]	6.28 µM	6.1 µM	5.9 µM	> 209 µM	> 300 µM	4.48 µM	1.1	1	> 50
O=C(c1ccc(C[P+](c2ccc(C(F)(F)F)cc2)(c2ccc(C(F)(F)F)cc2)c2ccc(C(F)(F)F)cc2)cc1)c1ccc(C[P+](c2ccc(C(F)(F)F)cc2)(c2ccc(C(F)(F)F)cc2)c2ccc(C(F)(F)F)cc2)cc1.[Br-].[Br-]	2.73 µM	8.51 µM	5.05 µM	25 µM	> 300 µM	16.4 µM	0.5	1.7	> 60
CCC[P+](CCC)(CCC)Cc1ccc(C(=O)c2ccc(C[P+](CCC)(CCC)CCC)cc2)cc1.[Br-].[Br-]	31.3 µM	27.2 µM	19.7 µM	> 130 µM	–	8.5 µM	1.6	1.4	–
O=S(=O)([O-])c1cccc([P+](Cc2ccc(Oc3ccc(C[P+](c4ccccc4)(c4ccccc4)c4cccc(S(=O)(=O)[O-])c4)cc3)cc2)(c2ccccc2)c2ccccc2)c1	> 100 µM	> 100 µM	> 100 µM	90.5 µM	> 300 µM	> 92 µM	–	–	–
CC(C)C[P+](Cc1ccc(Oc2ccc(C[P+](CC(C)C)(CC(C)C)CC(C)C)cc2)cc1)(CC(C)C)CC(C)C.[Br-].[Br-]	1.06 µM	0.8 µM	0.59 µM	51.1 µM	> 300 µM	1.62 µM	1.8	1.3	> 507
C[P+](C)(Cc1ccc(Oc2ccc(C[P+](C)(C)c3ccccc3)cc2)cc1)c1ccccc1.[Br-].[Br-]	6.15 µM	6.52 µM	7.22 µM	84.5 µM	> 300 µM	3.83 µM	0.9	0.9	> 40
Nc1nc(N)nc(Nc2ccc([As]3SCC(CO)S3)cc2)n1 (stereo unspecified) [MELARSOPROL]	–	–	–	–	–	0.0075 µM	–	–	–
CC(C)C[P+](Cc1ccc(S(=O)(=O)c2ccc(C[P+](CC(C)C)(CC(C)C)CC(C)C)cc2)cc1)(CC(C)C)CC(C)C.[Br-].[Br-]	13.3 µM	13.6 µM	16.7 µM	> 111 µM	–	6.31 µM	0.8	0.8	–
CC[P+](CC)(CC)Cc1ccc(C(=O)c2ccccc2)cc1	> 100 µM	> 100 µM	> 100 µM	> 254 µM	> 300 µM	> 254 µM	–	–	–
CC(C)[P+](Cc1ccc(C(=O)c2ccc(C[P+](C(C)C)(C(C)C)C(C)C)cc2)cc1)(C(C)C)C(C)C.[Br-].[Br-]	38.8 µM	33.4 µM	20.6 µM	> 130 µM	–	9.6 µM	1.9	1.6	–

Source: ChEMBL document CHEMBL2040794, “Synthesis and structure-activity analysis of new phosphonium salts with potent activity against African trypanosomes” (J Med Chem, 2012)
